Active and inactive are the calls of the source. The rule behind the calls is not given here.

The species entered for assay [1] is Mus musculus. As to the kind of experiment: Increase in life span, expressed as treated by control was determined in DBA2 mice inoculated with L1210 cells; NS denotes not significant. The assay is classed as functional, organism-based. The method in brief: (§1)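 DBA2 mice were inoculated with 10⁵ L1210 cells and treated. Increase in life span was reported as mean survival of treated over control × 100. Significance was assessed by Student's test.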

In assay [2] the test system is L1210. The experiment in a line: Dose required to inhibit growth of L1210 cells after 24-h exposure to the compound. The conditions noted are these: Mus musculus, L1210, 24 h; read-out: ED50 (the source's name). It counts as functional. The method in brief:
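Exponentially growing L1210 cells were exposed to a range of drug concentrations for 24 h. The dose giving 50% growth inhibition was determined.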

For a further assay, the system named is Calf thymus DNA. As to the kind of experiment: Affinity constant for calf thymus DNA. The assay is classed as nucleic-acid assay. The conditions noted are these: Bos taurus. The method in brief:
(§2)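 Fluorescence competition assay with ethidium dimer at 25 °C in 0.1 M Tris-HCl, 0.1 M NaCl buffer, pH 7.4. Calf thymus DNA (1.6 × 10⁻⁶ M base pairs) was equilibrated with ethidium dimer for 24 h, then measured with varied drug concentrations. Excitation was 540 nm and emission 610 nm. Bound dye per base pair was derived by the Gaugain method. Ka was fitted from computed versus experimental displacement curves.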

For assay [3], the species on record is Mus musculus. As to the kind of experiment: Optimal dose required against DBA2 mice inoculated with L1210 cells. The assay is classed as functional. The method in brief:
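DBA2 mice were inoculated with 10⁵ L1210 cells. The optimal dose (mg/kg) was the dose giving the greatest increase in life time of treated mice relative to controls.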

Assay [4] is filed under the species Mus musculus. As to the kind of experiment: Maximal tolerated dose against DBA2 mice inoculated with L1210 cells was determined. It counts as functional.
The species entered for assay [5] is Mus musculus. As to the kind of experiment: Increase in life span, expressed as treated by control was determined in DBA2 mice inoculated with L1210 cells. The assay is classed as functional. In outline:
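DBA2 mice inoculated with 10⁵ L1210 leukemia cells and treated with compound. Read-out was increase in life span as T/C × 100, the mean % survival of treated over control animals. Significance was tested by Student's test. Optimal dose in mg/kg was the dose that most extended the life time of treated mice.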

The test system of assay [6] is L1210. As to the kind of experiment: Dose required to inhibit the cloning efficacy of L1210 cells to a factor of 0.37 after 24-h exposure to the compound. It counts as functional, Mus musculus. The method in brief:
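Exponentially growing L1210 cells were exposed to a range of drug concentrations for 24 h, then assessed by cloning. The dose reducing cloning efficiency to a factor of 0.37 was determined.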

The species named for assay [7] is Mus musculus. As to the kind of experiment: Increase in life span, expressed as treated by control was determined in DBA2 mice inoculated with L1210 cells; NM denotes not measurable due to weak solubility. It counts as functional, organism-based. The method in brief: as §1
The test system of another assay is Nucleic Acid. The experiment in a line: Affinity constant against calf thymus DNA; NM denotes not measurable due to weak solubility. It counts as nucleic-acid assay. The conditions noted are these: Bos taurus. In outline:
as §2

For orientation: T/C means the ratio of treated to control. In general, MTD refers to the largest dose that counted as tolerated. Consider `COc1ccc2c(c1)c1c3cnccc3ccc1n2CCN1CCC(C2CCN(CCn3c4ccc(OC)cc4c4c5cnccc5ccc43)CC2)CC1.CS(=O)(=O)O.CS(=O)(=O)O`, for which the T/C entry in the assay filed under Mus musculus [1] was “inactive”. Moreover, the EC50 in the assay on L1210 [2] came to 600 nM. In the assay with Calf thymus DNA, this molecule came in with a Ka of 1e+07 M⁻¹. In the assay listed under Mus musculus [3], this molecule displayed an OD of 10 mg/kg. The molecule also yielded an MTD in the assay listed under Mus musculus [4] of 10 mg/kg.

With `COc1ccc2[nH]c3ccc4cc[n+](CCN5CCC(C6CCN(CC[n+]7ccc8ccc9[nH]c%10ccc(OC)cc%10c9c8c7)CC6)CC5)cc4c3c2c1.CS(=O)(=O)O.CS(=O)(=O)O.CS(=O)(=O)[O-].CS(=O)(=O)[O-]`, the OD in the assay filed under Mus musculus [3] was found to be 10 mg/kg. This molecule displayed an MTD in the assay listed under Mus musculus [4] of 10 mg/kg. Further, in the assay listed under Mus musculus [5], the T/C was 182%. Also, the ED37 in the assay on L1210 [6] is 0.02 µM.

Consider `COc1ccc2[nH]c3c(CN)cc4cc[n+](CCN5CCC(C6CCN(CC[n+]7ccc8cc(CN)c9[nH]c%10ccc(OC)cc%10c9c8c7)CC6)CC5)cc4c3c2c1.CS(=O)(=O)O.CS(=O)(=O)O.CS(=O)(=O)[O-].CS(=O)(=O)[O-]`, for which the T/C result in the assay listed under Mus musculus [1] was “inactive”. The EC50 in the assay on L1210 [2] was 57 nM. The Ka in the assay with Calf thymus DNA was found to be 2e+07 M⁻¹. The OD in the assay listed under Mus musculus [3] was determined as 10 mg/kg. In the assay listed under Mus musculus [4], the MTD stood at 20 mg/kg. The molecule also showed an ED37 with L1210 [6] of 0.066 µM.

Turning to `COc1ccc2[nH]c3c(C)cc4cc[n+](CCN5CCC(C6CCN(CC[n+]7ccc8cc(C)c9[nH]c%10ccc(OC)cc%10c9c8c7)CC6)CC5)cc4c3c2c1.CS(=O)(=O)O.CS(=O)(=O)O.CS(=O)(=O)[O-].CS(=O)(=O)[O-]`, the EC50 in the assay with L1210 [2] was 370 nM. Besides, the Ka with Calf thymus DNA was found to be 5e+08 M⁻¹. The molecule further had an OD in the assay filed under Mus musculus [3] of 7 mg/kg. Also, the MTD in the assay listed under Mus musculus [4] stood at 11 mg/kg. In the assay listed under Mus musculus [5], the T/C turned out to be 172%. The same molecule showed an ED37 with L1210 [6] of 0.1 µM.

In the case of `COc1ccc2[nH]c3c(C(=O)O)cc4cc[n+](CCN5CCC(C6CCN(CC[n+]7ccc8cc(C(=O)O)c9[nH]c%10ccc(OC)cc%10c9c8c7)CC6)CC5)cc4c3c2c1.CS(=O)(=O)O.CS(=O)(=O)O.CS(=O)(=O)[O-].CS(=O)(=O)[O-]`, in the assay listed under Mus musculus [7], the T/C entry is on record as “Not measurable”. The EC50 with L1210 [2] was over 800 nM. For the same molecule, the Ka in the assay on Calf thymus DNA was 250000 M⁻¹. In the assay with L1210 [6], this molecule registered an ED37 of over 0.8 µM.

Turning to `COc1ccc2[nH]c3ccc4cc[n+](CCN5CCC(C6CCN(CC[n+]7ccc8ccc9[nH]c%10ccc(OC)cc%10c9c8c7)CC6)CC5)cc4c3c2c1.[Cl-].[Cl-]` [DITERCALINIUM CHLORIDE], the EC50 in the assay with L1210 [2] came out at 190 nM. The OD in the assay listed under Mus musculus [3] was 10 mg/kg. Also, the MTD in the assay filed under Mus musculus [4] was determined as 10 mg/kg. In addition, the T/C in the assay filed under Mus musculus [5] is listed as 182%. The ED37 in the assay with L1210 [6] was found to be 0.024 µM.

As for `COc1ccc2[nH]c3c(C(=O)NCCN4CCC(C5CCN(CCNC(=O)c6cc7ccncc7c7c6[nH]c6ccc(OC)cc67)CC5)CC4)cc4ccncc4c3c2c1`, the T/C result in the assay listed under Mus musculus [1] was “inactive”. Also, the EC50 in the assay on L1210 [2] came out at 11000 nM. The same molecule had a Ka in the assay with Calf thymus DNA of 2e+08 M⁻¹. In the assay listed under Mus musculus [3], this molecule returned an OD of 10 mg/kg. The MTD in the assay filed under Mus musculus [4] came to 10 mg/kg. In the assay with L1210 [6], this molecule came in with an ED37 of 30 µM.

With `COc1ccc2c(c1)c1c3c(ccc1n2C)CCN(CCN1CCC(C2CCN(CCN4CCc5ccc6c(c5C4)c4cc(OC)ccc4n6C)CC2)CC1)C3.CS(=O)(=O)O.CS(=O)(=O)O`, the T/C entry in the assay listed under Mus musculus [1] is “inactive”. Moreover, in the assay on L1210 [2], the EC50 was 660 nM. The molecule also yielded a Ka in the assay on Calf thymus DNA of 4e+07 M⁻¹. Besides, the OD in the assay filed under Mus musculus [3] was found to be 10 mg/kg. This molecule also registered an MTD in the assay filed under Mus musculus [4] of 10 mg/kg. This molecule also displayed an ED37 with L1210 [6] of 0.6 µM.

For the molecule `COc1ccc2c(c1)c1c3c[n+](C)ccc3ccc1n2CCN1CCC(C2CCN(CCn3c4ccc(OC)cc4c4c5c[n+](C)ccc5ccc43)CC2)CC1.CS(=O)(=O)O.CS(=O)(=O)O.CS(=O)(=O)[O-].CS(=O)(=O)[O-]`, the EC50 with L1210 [2] was 900 nM. Moreover, the Ka in the assay with Calf thymus DNA is over 1e+09 M⁻¹. Besides, the OD in the assay listed under Mus musculus [3] came out at 5 mg/kg. Besides, the maximum tolerated dose (MTD) in the assay filed under Mus musculus [4] was determined as 5 mg/kg. For the same molecule, the T/C in the assay filed under Mus musculus [5] worked out at 134%.

Regarding `COc1ccc2[nH]c3c(CNC(=O)[C@]4(O)O[C@H](CO)[C@H](O)[C@H]4O)cc4cc[n+](CCN5CCC(C6CCN(CC[n+]7ccc8cc(CNC(=O)[C@]9(O)O[C@H](CO)[C@H](O)[C@H]9O)c9[nH]c%10ccc(OC)cc%10c9c8c7)CC6)CC5)cc4c3c2c1`, the EC50 with L1210 [2] is 2150 nM. Further, the Ka in the assay with Calf thymus DNA was determined as 3e+06 M⁻¹.

For `COc1ccc2[nH]c3ccc4cc[n+](CCN5CCC(C6CCN(CC[n+]7ccc8ccc9[nH]c%10ccc(OC)cc%10c9c8c7)CC6)CC5)cc4c3c2c1`, the Ka in the assay with Calf thymus DNA stood at 1e+07 M⁻¹.

For the molecule `COc1ccc2[nH]c3c(CNC(=O)[C@@H](N)CCC(=O)O)cc4cc[n+](CCN5CCC(C6CCN(CC[n+]7ccc8cc(CNC(=O)[C@@H](N)CCC(=O)O)c9[nH]c%10ccc(OC)cc%10c9c8c7)CC6)CC5)cc4c3c2c1.CS(=O)(=O)O.CS(=O)(=O)O.CS(=O)(=O)[O-].CS(=O)(=O)[O-]`, the T/C entry in the assay filed under Mus musculus [7] was “Not measurable”. Also, the Ka result in the assay on Nucleic Acid was “Not measurable”. In addition, the EC50 in the assay with L1210 [2] was 460 nM. This molecule displayed an ED37 in the assay with L1210 [6] of over 0.58 µM.

Values taken from ChEMBL document CHEMBL1126026, “Synthesis and biological activity of new dimers in the 7H-pyrido[4,3-c] carbazole antitumor series” (1992).
